In ChEMBL document CHEMBL1145396, “High-throughput synthesis and screening of cyclic peptide antibiotics” (J Med Chem, 2007):
Converted amounts (≈) assume the structure as drawn. The source made the active and inactive calls. The calls are words filed in the database; no cut-off is given here. Square brackets hold non-standard residues; d marks the D form. Peptide text beside a SMILES is read from it. Orn = NCCC[C@H](N)C(=O)O

Key:
Enterococcus faecalis [1] = assay: Antimicrobial activity against Enterococcus faecalis; format: functional
In short: (§1)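 Microtiter broth assay. Peptide stock in 30% DMSO/water, neutralized with sodium phosphate pH 7.0, added to a 1000-fold diluted overnight bacterial culture (1:5 into final volume). Incubated 7 h at 37 °C. Growth scored visually.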

Escherichia coli [2] = assay: Antimicrobial activity against Escherichia coli; format: functional; in short: as §1
[3] = Ratio of MHC for human RBC to MIC for Bacillus subtilis; format: functional
[4] = tested on: Staphylococcus epidermidis; assay: Antimicrobial activity against Staphylococcus epidermidis; format: functional; in short: as §1
[5] = Toxicity assessed as hemolytic activity in human RBC; format: cell-based; settings: erythrocyte
In short: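 Peptide stocks were serially diluted 2-fold in water, then mixed with fresh human erythrocytes diluted 100-fold in PBS pH 7.4. Incubated overnight at room temperature and inspected visually for lysis. MHC was taken as the lowest concentration lysing half of the cells.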

Bacillus subtilis [6] = assay: Antimicrobial activity against Bacillus subtilis; format: functional; in short: as §1
Enterococcus faecalis [7] = assay: Antimicrobial activity against Enterococcus faecalis at 32 ug/mL; format: functional, organism-based
Bacillus subtilis [8] = assay: Antimicrobial activity against Bacillus subtilis at 32 ug/mL; format: functional
Escherichia coli [9] = assay: Antimicrobial activity against Escherichia coli at 32 ug/mL; format: functional, organism-based
[10] = tested on: Staphylococcus epidermidis; assay: Antimicrobial activity against Staphylococcus epidermidis at 32 ug/mL; format: functional, organism-based

| Structure (SMILES) | MIC (Enterococcus faecalis [1]) [µg/mL] | MIC (Escherichia coli [2]) [µg/mL] | MIC [4] [µg/mL] | MIC (Bacillus subtilis [6]) [µg/mL] | MIC (Bacillus subtilis [8]) [µg/mL] | Ratio [3] | Activity [5] [µg/mL] | Activity (Enterococcus faecalis [7]) | Activity (Bacillus subtilis [8]) | Activity (Escherichia coli [9]) | Activity [10] |
| --- | --- | --- | --- | --- | --- | --- | --- | --- | --- | --- | --- |
| CCCNC(=O)C[C@H]1NC(=O)[C@@H](CCCCN)NC(=O)[C@H](Cc2ccccc2)NC(=O)[C@@H]2CCCN2C(=O)[C@@H](Cc2ccccc2)NC(=O)[C@@H]2CCCN2C(=O)[C@H](CCCN)NC(=O)[C@H](C(C)C)NC(=O)[C@H](Cc2ccc(O)cc2)NC(=O)[C@H](Cc2ccc(F)cc2)NC1=O | 8 (≈ 6.09 µM) | 32 (≈ 24.3 µM) | 32 (≈ 24.3 µM) | 4 (≈ 3.04 µM) | – | 32 | 128 | – | – | – | – |
| CCCNC(=O)C[C@@H]1NC(=O)[C@@H](CCCNC(=N)N)NC(=O)[C@H](Cc2ccccc2)NC(=O)[C@@H]2CCCN2C(=O)[C@@H](Cc2ccccc2)NC(=O)[C@H](Cc2ccc(F)cc2)NC(=O)[C@H](CCCN)NC(=O)[C@H](C(C)C)NC(=O)[C@H](Cc2ccc(O)cc2)NC(=O)CNC1=O [listing 1 of 2 here] | – | – | – | – | – | – | 16 | – | – | – | – |
| CCCNC(=O)C[C@@H]1NC(=O)[C@@H](CCCNC(=N)N)NC(=O)[C@H](Cc2ccccc2)NC(=O)[C@@H]2CCCN2C(=O)[C@@H](Cc2ccccc2)NC(=O)[C@H](Cc2ccc(F)cc2)NC(=O)[C@H](CCCN)NC(=O)[C@H](C(C)C)NC(=O)[C@H](Cc2ccc(O)cc2)NC(=O)CNC1=O [listing 2 of 2 here] | 2 (≈ 1.54 µM) | 4 (≈ 3.07 µM) | 1 (≈ 0.768 µM) | 1 (≈ 0.768 µM) | – | – | – | – | – | – | – |
| CC(C)C[C@@H]1NC(=O)[C@H](CCCN)NC(=O)[C@H](C(C)C)NC(=O)[C@H](Cc2ccc(O)cc2)NC(=O)[C@H](CCC(N)=O)NC(=O)[C@H](CC(N)=O)NC(=O)[C@@H](Cc2ccccc2)NC(=O)[C@H](Cc2ccccc2)NC(=O)[C@@H]2CCCN2C(=O)[C@@H](Cc2ccccc2)NC1=O [TYROCIDINE A] (cyclo(F[dF]NQYV[Orn]L[dF]P)) | 1 (≈ 0.787 µM) | 8 (≈ 6.3 µM) | 1 (≈ 0.787 µM) | 1 (≈ 0.787 µM) | – | 2 | 2 | – | – | – | – |
| CCCNC(=O)C[C@H]1NC(=O)[C@@H](CCCNC(=N)N)NC(=O)[C@H](Cc2ccccc2)NC(=O)[C@@H]2CCCN2C(=O)[C@@H](Cc2ccccc2)NC(=O)[C@H](Cc2ccc(F)cc2)NC(=O)[C@H](CCCN)NC(=O)[C@H](C(C)C)NC(=O)[C@H](Cc2ccc(O)cc2)NC(=O)CNC1=O | – | – | – | – | – | 8 | – | – | – | – | – |
| CCCNC(=O)C[C@H]1NC(=O)[C@@H](CCCNC(=N)N)NC(=O)[C@H](Cc2ccccc2)NC(=O)[C@@H]2CCCN2C(=O)[C@@H](Cc2ccccc2)NC(=O)[C@@H]2CCCN2C(=O)[C@H](CCCN)NC(=O)[C@H](C(C)C)NC(=O)[C@H](Cc2ccc(O)cc2)NC(=O)[C@@H](C)NC1=O | – | – | – | – | 0.5 (≈ 0.4 µM) | 1024 | 514 | inactive | – | inactive | inactive |
| CCCNC(=O)C[C@@H]1NC(=O)[C@@H](Cc2ccccc2)NC(=O)[C@H](Cc2ccccc2)NC(=O)[C@@H]2CCCN2C(=O)[C@@H](Cc2ccccc2)NC(=O)CNC(=O)[C@H](CCCN)NC(=O)[C@H](C(C)C)NC(=O)[C@H](Cc2ccc(O)cc2)NC(=O)[C@H](CCCCN)NC1=O | 32 (≈ 25.5 µM) | – | 16 (≈ 12.7 µM) | 8 (≈ 6.37 µM) | – | 8 | 64 | – | – | inactive | – |

More lines, main results first:

| MIC (Enterococcus faecalis [1]) [µg/mL] | MIC (Escherichia coli [2]) [µg/mL] | MIC [4] [µg/mL] | MIC (Bacillus subtilis [6]) [µg/mL] | MIC (Bacillus subtilis [8]) [µg/mL] | Structure (SMILES) | Ratio [3] | Activity [5] [µg/mL] | Activity (Enterococcus faecalis [7]) | Activity (Bacillus subtilis [8]) | Activity (Escherichia coli [9]) | Activity [10] |
| --- | --- | --- | --- | --- | --- | --- | --- | --- | --- | --- | --- |
| 16 (≈ 12.1 µM) | 32 (≈ 24.2 µM) | 8 (≈ 6.05 µM) | 8 (≈ 6.05 µM) | – | CCCNC(=O)C[C@@H]1NC(=O)[C@@H](CCCNC(=N)N)NC(=O)[C@H](Cc2ccccc2)NC(=O)[C@@H]2CCCN2C(=O)[C@@H](Cc2ccccc2)NC(=O)[C@@H](CC(C)C)NC(=O)[C@H](CCCN)NC(=O)[C@H](C(C)C)NC(=O)[C@H](Cc2ccc(O)cc2)NC(=O)[C@H](CCCCN)NC1=O | 16 | 128 | – | – | – | – |
| 16 (≈ 11.9 µM) | 32 (≈ 23.8 µM) | 4 (≈ 2.98 µM) | 4 (≈ 2.98 µM) | – | CCCNC(=O)C[C@@H]1NC(=O)[C@@H](CCCCN)NC(=O)[C@H](Cc2ccccc2)NC(=O)[C@@H]2CCCN2C(=O)[C@@H](Cc2ccccc2)NC(=O)[C@H](Cc2ccc(O)cc2)NC(=O)[C@H](CCCN)NC(=O)[C@H](C(C)C)NC(=O)[C@H](Cc2ccc(O)cc2)NC(=O)[C@H](CCCCN)NC1=O | 32 | 128 | – | – | – | – |
| 8 (≈ 6 µM) | 16 (≈ 12 µM) | 2 (≈ 1.5 µM) | 2 (≈ 1.5 µM) | – | CCCNC(=O)C[C@@H]1NC(=O)[C@@H](CCCNC(=N)N)NC(=O)[C@H](Cc2ccccc2)NC(=O)[C@@H]2CCCN2C(=O)[C@@H](Cc2ccccc2)NC(=O)[C@H](Cc2ccc(F)cc2)NC(=O)[C@H](CCCN)NC(=O)[C@H](C(C)C)NC(=O)[C@H](Cc2ccc(O)cc2)NC(=O)[C@H](CO)NC1=O | 8 | 16 | – | – | – | – |
| – | 32 (≈ 24.8 µM) | – | 32 (≈ 24.8 µM) | – | CCCNC(=O)C[C@@H]1NC(=O)[C@@H](Cc2ccccc2)NC(=O)[C@H](Cc2ccccc2)NC(=O)[C@@H]2CCCN2C(=O)[C@@H](Cc2ccccc2)NC(=O)CN(C)C(=O)[C@H](CCCN)NC(=O)[C@H](C(C)C)NC(=O)[C@H](Cc2ccc(O)cc2)NC(=O)[C@@H](Cc2ccccc2)NC1=O | – | – | – | – | – | – |
| – | 32 (≈ 24.3 µM) | – | > 32 | – | CCCNC(=O)C[C@@H]1NC(=O)[C@@H](CCCCN)NC(=O)[C@H](Cc2ccccc2)NC(=O)[C@@H]2CCCN2C(=O)[C@@H](Cc2ccccc2)NC(=O)[C@@H]2CCCN2C(=O)[C@H](CCCN)NC(=O)[C@H](C(C)C)NC(=O)[C@H](Cc2ccc(O)cc2)NC(=O)[C@H](Cc2ccc(F)cc2)NC1=O | – | – | inactive | inactive | inactive | inactive |
| – | 32 (≈ 24.5 µM) | – | 8 (≈ 6.12 µM) | – | CCCNC(=O)C[C@@H]1NC(=O)[C@@H](CCCNC(=N)N)NC(=O)[C@H](Cc2ccccc2)NC(=O)[C@@H]2CCCN2C(=O)[C@@H](Cc2ccccc2)NC(=O)[C@@H](CC(N)=O)NC(=O)[C@H](CCCN)NC(=O)[C@H](C(C)C)NC(=O)[C@H](Cc2ccc(O)cc2)NC(=O)[C@@H](CC(C)C)NC1=O | – | – | – | – | – | – |
| 8 (≈ 5.71 µM) | 8 (≈ 5.71 µM) | 4 (≈ 2.85 µM) | 1 (≈ 0.713 µM) | – | CCCNC(=O)C[C@@H]1NC(=O)[C@@H](CCCNC(=N)N)NC(=O)[C@H](Cc2ccccc2)NC(=O)[C@@H]2CCCN2C(=O)[C@@H](Cc2ccccc2)NC(=O)[C@H](Cc2ccc(F)cc2)NC(=O)[C@H](CCCN)NC(=O)[C@H](C(C)C)NC(=O)[C@H](Cc2ccc(O)cc2)NC(=O)[C@H](CCCNC(=N)N)NC1=O | 4 | 8 | – | – | – | – |
| – | 32 (≈ 25.6 µM) | – | > 32 | – | CCCNC(=O)C[C@@H]1NC(=O)[C@@H](CCCNC(=N)N)NC(=O)[C@H](Cc2ccccc2)NC(=O)[C@@H]2CCCN2C(=O)[C@@H](Cc2ccccc2)NC(=O)[C@@H]2CCCN2C(=O)[C@H](CCCN)NC(=O)[C@H](C(C)C)NC(=O)[C@H](Cc2ccc(O)cc2)NC(=O)[C@@H](C)NC1=O | – | – | inactive | inactive | inactive | inactive |
| 16 (≈ 11.9 µM) | 16 (≈ 11.9 µM) | 4 (≈ 2.98 µM) | 2 (≈ 1.49 µM) | – | CCCNC(=O)C[C@H]1NC(=O)[C@@H](CCCCN)NC(=O)[C@H](Cc2ccccc2)NC(=O)[C@@H]2CCCN2C(=O)[C@@H](Cc2ccccc2)NC(=O)[C@H](Cc2ccc(O)cc2)NC(=O)[C@H](CCCN)NC(=O)[C@H](C(C)C)NC(=O)[C@H](Cc2ccc(O)cc2)NC(=O)[C@H](CCCCN)NC1=O | 32 | 64 | – | – | – | – |
